ChEMBL document CHEMBL3352149, “Promiscuity and selectivity in covalent enzyme inhibition: a systematic study of electrophilic fragments” (J Med Chem, 2014)
pEC50: −log10 of the molar value.

Experiments:
Escherichia coli [1] = experiment: Inhibition of Escherichia coli MetAP at 25 uM after 20 mins by HPLC analysis
Outline: (§1)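 Endpoint assay. Enzyme (50 nM) was preincubated with 25 μM compound for 20 min at 37 °C in 50 mM Tris pH 7.5, 100 mM NaCl, 100 μM CoCl2, 0.075% BSA. MGMM substrate (400 μM) was then added for 15 min (human MetAP-1) or 20 min (E. coli MetAP). Reactions were stopped with TFA. GMM product was quantified by RP-HPLC, UV 214 nm. Triplicate.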

[2] = biological target: Methionine aminopeptidase 1 (Homo sapiens) (UniProt P53582); experiment: Inhibition of human MetAP at 25 uM after 20 mins by HPLC analysis; outline: as §1
Escherichia coli [3] = experiment: Inhibition of wild-type Escherichia coli MurA compound preincubated for 10 mins before substrate addition at 25 uM measured after 15 mins by LC-MS method
Escherichia coli [4] = experiment: Inhibition of wild-type Escherichia coli MurB compound preincubated for 10 mins before substrate addition at 25 uM measured after 15 mins by LC-MS method
Outline: (§2)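 E. coli wild-type enzyme (4 nM) was preincubated with 25 μM compound for 10 min at 37 °C. Enzymatically generated nucleotide-sugar substrate (~200 μM) plus ATP (~200 μM), or NADPH 200 μM for MurB, was added for 10 min. Reactions were started with amino-acid cosubstrate (MurC–F) or EP-UNAG (MurB), run 15 min at 37 °C, and quenched with formic acid. Product was measured by negative-ESI LC-MS EIC peak area. MgCl2: MurC 10, MurD/E 2, MurF 5 mM; MurB had 5 mM KCl. All in 50 mM NH4HCO3, 0.07% BSA, 1% DMSO; triplicate.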

Escherichia coli [5] = experiment: Inhibition of wild-type Escherichia coli MurC compound preincubated for 10 mins before substrate addition at 25 uM measured after 15 mins by LC-MS method; outline: as §2
Escherichia coli [6] = experiment: Inhibition of wild-type Escherichia coli MurD compound preincubated for 10 mins before substrate addition at 25 uM measured after 15 mins by LC-MS method; outline: as §2
Escherichia coli [7] = experiment: Inhibition of wild-type Escherichia coli MurE compound preincubated for 10 mins before substrate addition at 25 uM measured after 15 mins by LC-MS method; outline: as §2
Escherichia coli [8] = experiment: Inhibition of wild-type Escherichia coli MurF compound preincubated for 10 mins before substrate addition at 25 uM measured after 15 mins by LC-MS method; outline: as §2
[9] = GSH reactivity of the compound assessed as adducts formation by RP-HPLC analysis
Outline: (§3)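 Fresh aqueous glutathione (10 mM solution) was added to 50 mM Tris-maleate buffer, pH 7.5. The reaction was started with compound from 10 mM DMSO stock (final 250 μM). Mixtures were followed by reversed-phase HPLC on an ODS column with a gradient to 100% B; rate constants are given in l·mol⁻¹·s⁻¹.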

HeLa = experiment: Cytotoxicity against human HeLa cells assessed as reduction in cell viability after 24 hrs by CellTiter-Blue assay; format: cell-based
Outline: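 HeLa cells seeded in triplicate at 5×10^3 cells/well and grown 24 h at 37 °C/5% CO2. Compounds at varying concentrations were added as a 2x stock in phenol-red-free DMEM with FBS, penicillin/streptomycin, sodium pyruvate and L-glutamine, then left 24 h. Medium was replaced with CellTiter-Blue medium for 3 h. A570/A610 was read after background subtraction, as % of untreated controls; EC50 derived.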

[10] = biological target: Genome polyprotein (dengue virus type 2) (UniProt P12823); experiment: Inhibition of Dengue virus serotype 2 NS2B-NS3 protease at 50 uM
[11] = biological target: Genome polyprotein (West Nile virus) (UniProt P06935); experiment: Inhibition of West Nile virus NS2B-NS3 protease at 50 uM
Genome polyprotein (West Nile virus), sequence (P06935 whole entry): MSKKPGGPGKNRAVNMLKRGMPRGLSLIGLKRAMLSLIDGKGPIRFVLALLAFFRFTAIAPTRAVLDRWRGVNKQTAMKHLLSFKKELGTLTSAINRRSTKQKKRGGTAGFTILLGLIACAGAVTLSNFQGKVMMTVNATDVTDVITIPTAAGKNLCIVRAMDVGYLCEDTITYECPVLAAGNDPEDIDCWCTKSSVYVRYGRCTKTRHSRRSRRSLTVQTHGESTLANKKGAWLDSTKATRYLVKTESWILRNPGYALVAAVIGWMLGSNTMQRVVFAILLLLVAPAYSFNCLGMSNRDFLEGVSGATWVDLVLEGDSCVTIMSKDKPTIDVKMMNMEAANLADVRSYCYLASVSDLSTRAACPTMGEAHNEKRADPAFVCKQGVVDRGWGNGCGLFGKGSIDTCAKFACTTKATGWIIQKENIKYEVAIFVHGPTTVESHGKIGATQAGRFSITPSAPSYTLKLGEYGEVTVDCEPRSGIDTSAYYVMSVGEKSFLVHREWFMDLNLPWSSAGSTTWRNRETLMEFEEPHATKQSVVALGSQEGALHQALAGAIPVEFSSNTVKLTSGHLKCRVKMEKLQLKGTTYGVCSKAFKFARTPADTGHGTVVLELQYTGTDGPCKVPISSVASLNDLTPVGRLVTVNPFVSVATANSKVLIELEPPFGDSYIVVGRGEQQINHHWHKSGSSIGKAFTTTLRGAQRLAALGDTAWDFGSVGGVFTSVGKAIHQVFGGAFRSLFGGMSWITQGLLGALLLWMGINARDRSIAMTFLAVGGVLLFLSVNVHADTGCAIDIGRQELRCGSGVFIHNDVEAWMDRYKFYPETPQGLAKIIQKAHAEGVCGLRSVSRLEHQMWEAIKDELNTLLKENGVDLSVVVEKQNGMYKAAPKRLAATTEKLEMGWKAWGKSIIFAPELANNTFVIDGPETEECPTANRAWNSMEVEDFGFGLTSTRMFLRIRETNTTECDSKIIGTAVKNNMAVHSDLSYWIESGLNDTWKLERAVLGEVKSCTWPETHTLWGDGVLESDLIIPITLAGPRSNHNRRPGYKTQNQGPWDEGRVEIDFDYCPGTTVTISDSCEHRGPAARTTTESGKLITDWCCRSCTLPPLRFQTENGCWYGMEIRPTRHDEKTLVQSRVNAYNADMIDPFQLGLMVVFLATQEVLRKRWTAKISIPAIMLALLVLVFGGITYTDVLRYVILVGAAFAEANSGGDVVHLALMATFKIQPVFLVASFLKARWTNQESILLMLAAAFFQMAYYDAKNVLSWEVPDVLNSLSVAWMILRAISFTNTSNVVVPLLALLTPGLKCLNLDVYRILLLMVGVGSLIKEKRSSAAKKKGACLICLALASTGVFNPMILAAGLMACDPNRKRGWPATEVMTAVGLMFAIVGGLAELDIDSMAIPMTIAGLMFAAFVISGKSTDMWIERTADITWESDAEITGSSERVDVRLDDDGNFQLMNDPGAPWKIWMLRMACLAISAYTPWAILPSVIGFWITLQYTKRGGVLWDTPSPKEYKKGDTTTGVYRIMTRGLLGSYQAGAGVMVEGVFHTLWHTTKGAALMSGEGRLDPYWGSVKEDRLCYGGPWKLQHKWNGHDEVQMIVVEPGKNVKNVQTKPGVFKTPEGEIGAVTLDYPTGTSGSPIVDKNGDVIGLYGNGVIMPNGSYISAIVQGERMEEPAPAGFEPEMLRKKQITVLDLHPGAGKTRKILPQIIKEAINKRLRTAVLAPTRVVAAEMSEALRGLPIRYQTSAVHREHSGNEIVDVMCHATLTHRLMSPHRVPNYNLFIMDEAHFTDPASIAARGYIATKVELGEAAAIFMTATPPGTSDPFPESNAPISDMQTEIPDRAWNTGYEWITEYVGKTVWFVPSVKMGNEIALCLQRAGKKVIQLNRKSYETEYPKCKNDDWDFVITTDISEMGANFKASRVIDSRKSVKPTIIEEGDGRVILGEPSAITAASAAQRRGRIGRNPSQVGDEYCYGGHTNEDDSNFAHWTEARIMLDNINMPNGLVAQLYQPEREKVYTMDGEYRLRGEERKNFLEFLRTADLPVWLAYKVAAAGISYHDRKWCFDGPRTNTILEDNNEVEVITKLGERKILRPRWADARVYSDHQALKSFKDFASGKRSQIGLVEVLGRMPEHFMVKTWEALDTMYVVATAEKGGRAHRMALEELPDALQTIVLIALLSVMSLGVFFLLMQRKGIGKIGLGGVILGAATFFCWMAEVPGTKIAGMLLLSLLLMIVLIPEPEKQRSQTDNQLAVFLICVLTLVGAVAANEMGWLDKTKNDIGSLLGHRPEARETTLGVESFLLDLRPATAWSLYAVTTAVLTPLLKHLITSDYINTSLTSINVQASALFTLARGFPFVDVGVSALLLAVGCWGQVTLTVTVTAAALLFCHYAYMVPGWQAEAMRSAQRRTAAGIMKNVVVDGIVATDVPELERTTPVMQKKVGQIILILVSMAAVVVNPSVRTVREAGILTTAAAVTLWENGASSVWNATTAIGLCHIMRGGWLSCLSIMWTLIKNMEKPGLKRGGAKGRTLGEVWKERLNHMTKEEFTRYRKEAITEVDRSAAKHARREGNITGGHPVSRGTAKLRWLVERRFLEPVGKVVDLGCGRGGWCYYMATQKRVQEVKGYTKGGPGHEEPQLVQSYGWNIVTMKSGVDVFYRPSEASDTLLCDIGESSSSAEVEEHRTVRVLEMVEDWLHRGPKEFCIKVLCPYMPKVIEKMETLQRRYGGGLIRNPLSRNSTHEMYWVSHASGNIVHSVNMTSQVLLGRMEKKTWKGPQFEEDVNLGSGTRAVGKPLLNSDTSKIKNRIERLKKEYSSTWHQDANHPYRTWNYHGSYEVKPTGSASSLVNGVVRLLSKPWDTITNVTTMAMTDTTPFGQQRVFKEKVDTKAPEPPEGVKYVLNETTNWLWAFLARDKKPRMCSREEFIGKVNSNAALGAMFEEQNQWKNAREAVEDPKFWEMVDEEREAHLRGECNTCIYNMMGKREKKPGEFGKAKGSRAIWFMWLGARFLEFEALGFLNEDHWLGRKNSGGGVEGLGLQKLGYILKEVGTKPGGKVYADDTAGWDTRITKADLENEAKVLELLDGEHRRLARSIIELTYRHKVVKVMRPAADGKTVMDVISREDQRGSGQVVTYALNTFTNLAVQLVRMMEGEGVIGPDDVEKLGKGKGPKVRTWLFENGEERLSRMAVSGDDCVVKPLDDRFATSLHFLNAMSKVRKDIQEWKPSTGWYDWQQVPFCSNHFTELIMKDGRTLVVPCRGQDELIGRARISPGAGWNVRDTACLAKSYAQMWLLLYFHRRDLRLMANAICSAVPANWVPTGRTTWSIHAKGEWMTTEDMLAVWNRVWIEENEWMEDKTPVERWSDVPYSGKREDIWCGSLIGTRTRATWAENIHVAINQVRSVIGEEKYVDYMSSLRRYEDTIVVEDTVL

Prothrombin (Bos taurus) = Prothrombin (Bos taurus) (UniProt P00735); experiment: Inhibition of Bovine thrombin using Boc-Val-Pro-Arg-AMC as substrate compound preincubated at 25 uM for 15 mins by fluorescence assay
Outline: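 Bovine thrombin (final 10 nM) was preincubated 15 min with 25 μM compound in 50 mM Tris-HCl pH 7.5, 150 mM NaCl, 0.05% Tween 20. The reaction was started with Boc-Val-Pro-Arg-AMC (50 μM final). Fluorescence (ex 355/em 460 nm) was monitored continuously for 10 min; activity taken as slope (RFU/s). Triplicate.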

[12] = GSH reactivity of the compound assessed as adducts formation meaured over 3 hrs by RP-HPLC analysis; outline: as §3

Row | SMILES | inhibition (Escherichia coli [1]) | inhibition [2] | inhibition (Escherichia coli [3]) | inhibition (Escherichia coli [4]) | inhibition (Escherichia coli [5]) | inhibition (Escherichia coli [6]) | inhibition (Escherichia coli [7]) | inhibition (Escherichia coli [8]) | Activity [9] | pEC50 (HeLa) | inhibition [10] | inhibition [11] | inhibition (Prothrombin (Bos taurus)) | Activity [12]
1 | N#CCNC(=O)c1ccccc1 | < 15% | < 15% | < 15% | 17% | < 15% | < 15% | < 15% | < 15% | < 0.1 L/mol/s | < 4.00 | < 15% | 23% | < 15% | –
2 | C=CCNc1ccccc1 | < 15% | 22% | 16% | < 15% | < 15% | < 15% | < 15% | < 15% | < 0.1 L/mol/s | < 4.00 | < 15% | < 15% | < 15% | –
3 | CCCCNC(=O)CC#N | < 15% | < 15% | < 15% | < 15% | < 15% | < 15% | < 15% | < 15% | < 0.1 L/mol/s | < 4.00 | < 15% | < 15% | < 15% | –
4 | C=CC(=O)NCCc1ccccc1 | < 15% | < 15% | < 15% | < 15% | < 15% | < 15% | < 15% | < 15% | < 0.1 L/mol/s | – | < 15% | < 15% | < 15% | < 5%
5 | CCCCNC(=O)CCl | < 15% | < 15% | < 15% | < 15% | < 15% | < 15% | 15% | < 15% | < 0.1 L/mol/s | < 4.00 | < 15% | < 15% | < 15% | –
6 | C=CCNc1ccc(C)cc1 | < 15% | < 15% | < 15% | < 15% | < 15% | < 15% | < 15% | 15% | < 0.1 L/mol/s | – | < 15% | < 15% | < 15% | –
7 | Cc1ccc(NC(=O)n2ccnc2)cc1 | < 15% | < 15% | < 15% | < 15% | < 15% | < 15% | < 15% | < 15% | < 0.1 L/mol/s | – | < 15% | < 15% | < 15% | –
8 | N#CCC(=O)Nc1ccc(F)cc1 | < 15% | < 15% | < 15% | < 15% | < 15% | < 15% | < 15% | < 15% | < 0.1 L/mol/s | – | < 15% | < 15% | < 15% | –
9 | N#CCC(=O)NC1CCCC1 | < 15% | < 15% | < 15% | < 15% | < 15% | < 15% | 16% | < 15% | < 0.1 L/mol/s | – | < 15% | < 15% | < 15% | –
10 | O=C(CCl)NCc1ccccc1 | < 15% | < 15% | < 15% | < 15% | < 15% | < 15% | < 15% | < 15% | < 0.1 L/mol/s | – | < 15% | < 15% | < 15% | –
11 | C=CCNc1ccc(OC)cc1 | < 15% | < 15% | < 15% | 20% | < 15% | < 15% | < 15% | < 15% | < 0.1 L/mol/s | – | < 15% | < 15% | < 15% | –
12 | COc1ccc(NC(=O)CCl)cc1 | < 15% | < 15% | < 15% | < 15% | < 15% | < 15% | < 15% | < 15% | < 0.1 L/mol/s | – | < 15% | < 15% | < 15% | –
13 | COc1ccc(NC(=O)n2ccnc2)cc1 | < 15% | < 15% | 17% | < 15% | < 15% | < 15% | < 15% | < 15% | < 0.1 L/mol/s | – | < 15% | < 15% | < 15% | –
14 | C=CCNCCCC | < 15% | < 15% | < 15% | 19% | < 15% | < 15% | < 15% | < 15% | < 0.1 L/mol/s | < 4.00 | < 15% | < 15% | < 15% | –
15 | O=C(Nc1ccc([N+](=O)[O-])cc1)n1ccnc1 | < 15% | < 15% | < 15% | < 15% | < 15% | < 15% | < 15% | < 15% | < 0.1 L/mol/s | – | < 15% | < 15% | < 15% | –
16 | Cc1ccc(NC(=O)CC#N)cc1 | < 15% | < 15% | < 15% | < 15% | < 15% | < 15% | < 15% | < 15% | < 0.1 L/mol/s | – | < 15% | < 15% | < 15% | –
17 | BrC1=NOC(c2ccccc2)C1 (configuration not stated) | < 15% | < 15% | < 15% | < 15% | < 15% | < 17% | < 15% | < 15% | < 0.1 L/mol/s | – | < 15% | < 15% | < 15% | –
18 | CC(=O)Nc1ccc([N+](=O)[O-])cc1 | < 15% | < 15% | < 15% | < 15% | < 15% | < 15% | < 15% | < 15% | < 0.1 L/mol/s | – | < 15% | < 15% | < 15% | –
19 | N#CCNC(=O)/C=C/c1ccccc1 | < 15% | < 15% | < 15% | < 15% | < 15% | < 17% | < 15% | < 15% | < 0.1 L/mol/s | < 4.00 | 17% | 18% | < 15% | –
20 | C=CCNCCc1ccccc1 | < 15% | < 15% | < 15% | < 15% | < 15% | < 15% | < 15% | < 15% | < 0.1 L/mol/s | – | < 15% | < 15% | < 15% | –
